From publication PMC11191573 (ACS Omega, 2024)

Key:
[1] = system: THP-1 cells; assay: MTT assay; assay type: cell-based, human; conditions: 0, 0.1, 1 or 10 μM tested, 24 h
In short: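 THP-1 cells were plated at 5 × 10^4 cells/well and cultured 24 h at 37 °C. Medium containing 0, 0.1, 1 or 10 μM constituent was added for a further 24 h. Viability was measured with an MTT kit per the manufacturer's protocol and used to set nontoxic working concentrations.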

[2] = system: TNF mRNA in THP-1 cells; assay: RT-qPCR of TNF in Aβ1–42-stimulated THP-1 cells; assay type: cell-based, human; conditions: 10 μM Aβ1–42, 24 h; ARA 0.1 μM, LPC 10 μM, LTN 0.1 μM, POA 10 μM, ZX 1 μM
[3] = biological target: T1, Aβ1–42 (Homo sapiens, UniProt P05067); assay: PICUP oligomerization assay; assay type: biochemical; conditions: 50 μM constituent (final), 25 μM Aβ
[4] = biological target: T1, Aβ1–42; assay: ThT assay of Aβ1–42 aggregation; assay type: biochemical; conditions: for Time course of RFU (curve shape) at lower concentrations: 25 and 50 μM constituent, data not shown; for Concentration dependence of activity in ThT assay: 25, 50, 100 μM
In short: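 Aβ1−42 was dissolved in 2 mM NaOH, lyophilized, then taken up in 20 mM phosphate buffer pH 7.4. Final concentrations were 50 μM Aβ1−42, 200 μM ThT and 100 μM constituent (25 and 50 μM for concentration dependence). Fluorescence (Ex 440/Em 484 nm) was read every 5 min for 3 h at 37 °C and blank-subtracted. Phenol red was the positive control and Aβ alone the negative. IC50 came from sigmoidal fitting. Mean ± SD, n = 3.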

[5] = biological target: T1, Aβ1–42; assay: FTIR spectroscopy of Aβ1–42 secondary structure; assay type: biochemical; conditions: after ThT assay, mixed with Aβ1–42
In short: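 Samples came from completed ThT assays (50 μM Aβ1−42 ± 100 μM constituent, 37 °C, 3 h). 15 μL was dried on a diamond ATR prism at 25 °C, repeated twice. ATR-FTIR spectra were taken over 1500–1700 cm−1 with 100 s integration. The area under the parallel β-sheet absorbance band was integrated. Mean ± SD, n = 3; Dunnett's test.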

[6] = biological target: Aβ1–42 fibrils (Homo sapiens, UniProt P05067); assay: Aβ fibril destabilization assay; assay type: biochemical; conditions: 100 μM constituent, 50 μM Aβ1–42 fibrils, 37 °C, 5 h
In short: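 Aβ1−42 was pre-aggregated at 37 °C for 2 days, and fibril formation was confirmed by 1 h of stable ThT RFU. Constituent was then added (100 μM final; 50 μM Aβ1−42) and ThT fluorescence (Ex/Em 440/484 nm) was read for 5 h at 37 °C as in the aggregation assay. AUC was calculated. Mean ± SD, n = 3; Dunnett's test.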

[7] = system: IL 1B mRNA in THP-1 cells; assay: RT-qPCR of IL 1B in Aβ1–42-stimulated THP-1 cells; assay type: cell-based, human; conditions: 10 μM Aβ1–42, 24 h; ARA 0.1 μM, LPC 10 μM, LTN 0.1 μM, POA 10 μM, ZX 1 μM
[8] = biological target: T1, Aβ1–42; assay: Transmission electron microscopy of Aβ1–42 fibrils after ThT assay; assay type: biochemical; conditions: 100 μM constituent, 50 μM Aβ1–42, 3 h incubation
In short: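 After the 3 h, 37 °C ThT assay (50 μM Aβ1−42, 100 μM constituent), 10 μL was spotted on a copper grid. It was stained with 2% aqueous uranyl acetate, blotted, air-dried and imaged by TEM at 120 kV.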

[9] = system: TNF protein in THP-1 cell culture media; assay: ELISA of TNF in supernatant of Aβ1–42-stimulated THP-1 cells; assay type: cell-based, human; conditions: 10 μM Aβ1–42, 24 h; LTN 0.1 μM
In short: (§1)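 THP-1 cells were seeded at 5 × 10^5 cells/mL and differentiated to adherent macrophage-like cells (24 h). They were rested 24 h at 37 °C in RPMI-1640/10% FBS/1% P/S, then stimulated with 10 μM Aβ1−42 ± constituent for 24 h. Supernatant was assayed with human IL-1β or TNF-α sandwich ELISA kits, reading A450 and converting to pg/mL. Mean ± SE, n = 3; Tukey's test.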

[10] = monkeys, after feeding; cited from earlier work
[11] = system: IL 1B protein in THP-1 cell culture media; assay: ELISA of IL 1B in supernatant of Aβ1–42-stimulated THP-1 cells; assay type: cell-based, human; conditions: 10 μM Aβ1–42, 24 h; LTN 0.1 μM
In short: as §1

[12] = system: Aβ; conditions: previously shown; cited from earlier work
[13] = system: Caco-2 cells; conditions: in vitro; cited from earlier work
[14] = biological target: T1, Aβ1–42; conditions: previous paper; cited from earlier work

Sequence of Aβ1–42 fibrils (P05067 672-713): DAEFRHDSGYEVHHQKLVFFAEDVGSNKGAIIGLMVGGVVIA
T1 sequence (P05067 672-713): as above

## CCCCC/C=C\C/C=C\C/C=C\C/C=C\CCCC(=O)O [ARA, arachidonic acid]
[1]
  Optimal (nontoxic) concentration determined by MTT assay: 0.1 µM
[2]
  TNF mRNA induced by Aβ1–42: not suppressed
[3]
  Inhibition of Aβ1–42 oligomerization (PICUP): did not inhibit oligomerization
[4]
  IC50: 37.4 µM
  Time course of RFU (curve shape) at lower concentrations: did not improve
[4]; 100 μM ARA, 50 μM Aβ1–42
  RFU at start of ThT assay: approximately 25 RFU
[5]
  AUC of absorbances in the range of 1615–1645 cm^–1 (parallel β-sheet): decrease
[6]
  RFU of ThT during incubation with preformed Aβ1–42 fibrils: remained unchanged
[7]
  IL 1B mRNA induced by Aβ1–42: not suppressed
[8]
  Inhibition of Aβ1–42 aggregation observed by TEM: inhibited Aβ1–42 aggregation

## CC1=C[C@H](O)CC(C)(C)[C@H]1/C=C/C(C)=C/C=C/C(C)=C/C=C/C=C(C)/C=C/C=C(C)/C=C/C1=C(C)C[C@@H](O)CC1(C)C [LTN, lutein]
[9]
  Protein concentration of TNF in the supernatant: no difference was observed
[1]
  Optimal (nontoxic) concentration determined by MTT assay: 0.1 µM
[2]
  TNF mRNA induced by Aβ1–42: suppressed
[3]
  Inhibition of Aβ1–42 oligomerization (PICUP): did not inhibit oligomerization
[4]
  IC50: 74 µM
  Concentration dependence of activity in ThT assay: concentration-dependent
  Time course of RFU (curve shape) at lower concentrations: sigmoidal curve
[5]
  AUC of absorbances in the range of 1615–1645 cm^–1 (parallel β-sheet): particular decrease
[6]
  RFU of ThT during incubation with preformed Aβ1–42 fibrils: remained unchanged
[10]
  Concentration of LTN in the brains: increases
[11]
  Protein concentration of IL 1B in the supernatant: suppressed
[7]
  IL 1B mRNA induced by Aβ1–42: suppressed
[12]
  Inhibition of Aβ aggregation: inhibit Aβ aggregation
[8]
  Inhibition of Aβ1–42 aggregation observed by TEM: inhibited the Aβ1–42 aggregation the most
[13]
  Intestinal absorption of LTN in the presence of LPC: increases

## CCCCCC/C=C\CCCCCCCC(=O)O [POA, palmitoleic acid]
[1]
  Optimal (nontoxic) concentration determined by MTT assay: 10 µM
[2]
  TNF mRNA induced by Aβ1–42: not suppressed
[3]
  Inhibition of Aβ1–42 oligomerization (PICUP): inhibited oligomerization
[4]
  Concentration dependence of activity in ThT assay: no concentration dependence
[6]
  RFU of ThT during incubation with preformed Aβ1–42 fibrils: decreased
[7]
  IL 1B mRNA induced by Aβ1–42: not suppressed
[8]
  Inhibition of Aβ1–42 aggregation observed by TEM: inhibited Aβ1–42 aggregation
  Morphology of Aβ fibrils by TEM: amorphous

## CC1=C(/C=C/C(C)=C/C=C/C(C)=C/C=C/C=C(C)/C=C/C=C(C)/C=C/C2=C(C)C[C@@H](O)CC2(C)C)C(C)(C)C[C@H](O)C1 [ZX, zeaxanthin]
[1]
  Optimal (nontoxic) concentration determined by MTT assay: 1 µM
[2]
  TNF mRNA induced by Aβ1–42: not suppressed
[3]
  Inhibition of Aβ1–42 oligomerization (PICUP): inhibited oligomerization
[5]
  AUC of absorbances in the range of 1615–1645 cm^–1 (parallel β-sheet): decrease
[6]
  RFU of ThT during incubation with preformed Aβ1–42 fibrils: remained unchanged
[7]
  IL 1B mRNA induced by Aβ1–42: not suppressed
[12]
  Inhibition of Aβ aggregation: inhibit Aβ aggregation
[8]
  Inhibition of Aβ1–42 aggregation observed by TEM: inhibited Aβ1–42 aggregation

## L-α-lysophosphatidylcholine [LPC]
[1]
  Optimal (nontoxic) concentration determined by MTT assay: 10 µM
[14]
  Effect on Aβ1–42 aggregation: facilitates Aβ1–42 aggregation
[2]
  TNF mRNA induced by Aβ1–42: not suppressed
[4]
  Time course of RFU (curve shape) at lower concentrations: did not improve
[5]
  AUC of absorbances in the range of 1615–1645 cm^–1 (parallel β-sheet): particular decrease
[6]
  RFU of ThT during incubation with preformed Aβ1–42 fibrils: remained unchanged
[7]
  IL 1B mRNA induced by Aβ1–42: not suppressed
[8]
  Inhibition of Aβ1–42 aggregation observed by TEM: inhibited Aβ1–42 aggregation
